Source: ChEMBL document CHEMBL2157923, “1,3-Azoles from ortho-naphthoquinones: synthesis of aryl substituted imidazoles and oxazoles and their potent activity against Mycobacterium tuberculosis” (Bioorg Med Chem, 2012)
In brackets after ≈: the same amount, converted by molar mass. Activity calls are given as the source filed them. The calls are words filed in the database; no cut-off is given here.

Assays:
[1] = system: PBMC; test: Cytotoxicity against human PBMC after 72 hrs by alamar blue assay; type: cell-based
Procedure, shortened: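 Alamar Blue assay on human PBMC. Compounds at 0.048 to 25 µg/mL in DMSO (0.1%) added after 24 h and exposed 72 h. Resazurin added 24 h before the end. Absorbance read at 570 and 595 nm, medium blank subtracted, and % reduced computed with correction factor R0. Effect expressed as percentage of control.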

[2] = system: Mycobacterium tuberculosis; test: Antimycobacterial activity against pan-susceptible Mycobacterium tuberculosis H37Rv ATCC 27294 after 7 days by resazurin microtitre assay; type: functional
Procedure, shortened: (§1)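 REMA MIC. Strains kept on Ogawa-Kudoh medium 14 days at 37 °C. Suspension vortexed and adjusted to McFarland tube 1 (3.2 × 10^6 cfu/mL), then diluted 1:20 in Middlebrook 7H9 with 10% OADC and glycerol. Compounds tested from 100 ug/mL down to 0.19 ug/mL. Incubated 7 days at 37 °C, resazurin added, 2 more days at 37 °C; colour change read.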

[3] = system: Mycobacterium tuberculosis; test: Antimycobacterial activity against pan-susceptible Mycobacterium tuberculosis H37Rv; type: functional; procedure, shortened: as §1

Row | SMILES | IC50 [1] [µg/mL] | MIC ([2]; H37Rv ATCC 27294, 168 h) [µM] | other results
1 | CC1(C)CCc2c(c3ccccc3c3nc(-c4ccc(C#N)cc4)[nH]c23)O1 | > 25 | – | MIC [2]: inactive
2 | C=CCC1Cc2c(c3ccccc3c3nc4ccccc4nc23)OC1(C)C (stereo not drawn) | – | – | MIC [3]: 0.78 µg/mL (≈ 2.2 µM)
3 | CC1(C)CCc2c(c3ccccc3c3nc(-c4ccc(C#N)cc4)oc23)O1 | – | 17.6 (≈ 6.24 µg/mL) | –
4 | COc1ccccc1-c1nc2c([nH]1)c1c(c3ccccc32)OC(C)(C)CC1 | – | 17.4 (≈ 6.24 µg/mL) | –
5 | CC1(C)CCc2c(c3ccccc3c3nc(-c4ccc(Cl)cc4)[nH]c23)O1 | > 25 | 34.4 (≈ 12.5 µg/mL) | –
6 | CC1(C)CCc2c(c3ccccc3c3nc(-c4ccccc4Br)[nH]c23)O1 | > 25 | 7.6 (≈ 3.1 µg/mL) | –
7 | CC1(C)CCc2c(c3ccccc3c3nc(-c4ccccc4C(F)(F)F)[nH]c23)O1 | – | 4 (≈ 1.59 µg/mL) | –
8 | CC1(C)CCc2c(c3ccccc3c3nc(-c4ccccc4[N+](=O)[O-])[nH]c23)O1 | > 25 | 268 (≈ 100 µg/mL) | –
9 | CC(C)CCc1c2[nH]c3ccccc3nc-2c2c(c1=O)CCCC2 | – | – | MIC [3]: ≤ 3 µg/mL
10 | C=CCC1=C(O)C(=O)c2ccccc2C1=O | – | 467 (≈ 100 µg/mL) | –
11 | NNC(=O)c1ccncc1 [ISONIAZID] | – | ≤ 0.4 | –
12 | CC1(C)CCc2c(c3ccccc3c3nc(-c4cccc(Br)c4)[nH]c23)O1 | > 25 | 15.3 (≈ 6.23 µg/mL) | –
13 | CC1(C)Cc2c(c3ccccc3c3nc(-c4ccc([N+](=O)[O-])cc4)oc23)O1 | – | > 278 | –
14 | CC1Cc2c(c3ccccc3c3nc(-c4ccc([N+](=O)[O-])cc4)oc23)O1 (stereo not drawn) | – | > 289 | –
15 | CC1(C)CCc2c(c3ccccc3c3nc(-c4cc5ccccc5cn4)[nH]c23)O1 | > 25 | 16.4 (≈ 6.22 µg/mL) | –
16 | CC1(C)CCc2c(c3ccccc3c3nc(-c4cccc(C(F)(F)F)c4)[nH]c23)O1 | – | 4 (≈ 1.59 µg/mL) | –
17 | CC1(C)CCc2c(c3ccccc3c3nc(-c4cccc(F)c4)[nH]c23)O1 | > 25 | 9 (≈ 3.12 µg/mL) | –
18 | CC1(C)CCc2c(c3ccccc3c3nc(-c4ccc([N+](=O)[O-])cc4)[nH]c23)O1 | – | 268 (≈ 100 µg/mL) | –

Row | SMILES | IC50 [1] [µg/mL] | MIC ([2]; H37Rv ATCC 27294, 168 h) [µM] | other results
19 | CC1(C)CCc2c(c3ccccc3c3nc(-c4cccc(C#N)c4)oc23)O1 | – | 35.2 (≈ 12.5 µg/mL) | –
20 | Cc1ccc(-c2nc3c(o2)c2c(c4ccccc43)OC(C)(C)C2)cc1 | – | > 304 | –
21 | CC1(C)CCc2c(c3ccccc3c3nc(-c4cccnc4)[nH]c23)O1 | – | – | MIC [2]: inactive
22 | CC1CC2=C(O1)c1ccccc1C(=O)C2=O (stereo not drawn) | – | 14.5 (≈ 3.11 µg/mL) | –
23 | CC1(C)CCc2c(c3ccccc3c3nc(-c4ccc(Br)cc4)[nH]c23)O1 | > 25 | – | MIC [2]: inactive
24 | CC1(C)CCc2c(c3ccccc3c3nc(-c4ccccc4C#N)oc23)O1 | – | 35.2 (≈ 12.5 µg/mL) | –
25 | CC1(C)CCc2c(c3ccccc3c3nc(-c4ccc(F)cc4)[nH]c23)O1 | > 25 | 72.2 (≈ 25 µg/mL) | –
26 | CC1(C)Cc2c(c3ccccc3c3nc(-c4ccccc4)[nH]c23)O1 | > 25 | > 318 | –
27 | CC1(C)CCc2c(c3ccccc3c3nc(-c4cnc5ccccc5c4)[nH]c23)O1 | – | – | MIC [2]: inactive
28 | CC1(C)CCc2c(c3ccccc3c3nc(-c4cccc(C#N)c4)[nH]c23)O1 | > 25 | – | MIC [2]: inactive
29 | CC1(C)CCc2c(c3ccccc3c3nc(-c4ccccc4)[nH]c23)O1 | > 25 | > 304 | –
30 | CO[C@H]1/C=C/O[C@@]2(C)Oc3c(C)c(O)c4c(O)c(c(/C=N/N5CCN(C)CC5)c(O)c4c3C2=O)NC(=O)/C(C)=C\C=C\[C@H](C)[C@H](O)[C@@H](C)[C@@H](O)[C@@H](C)[C@H](OC(C)=O)[C@@H]1C [RIFAMPIN] | – | ≤ 0.1 | –
31 | Cc1ccccc1-c1nc2c([nH]1)c1c(c3ccccc32)OC(C)(C)CC1 | – | 9 (≈ 3.08 µg/mL) | –
32 | CC1(C)CCc2c(c3ccccc3c3nc(-c4ccc(C(F)(F)F)cc4)[nH]c23)O1 | – | – | MIC [2]: inactive
33 | Cc1ccc(-c2nc3c([nH]2)c2c(c4ccccc43)OC(C)(C)C2)cc1 | – | > 304 | –
34 | CC1(C)CCc2c(c3ccccc3c3nc(-c4ccccn4)[nH]c23)O1 | – | 75.9 (≈ 25 µg/mL) | –
35 | CC1(C)CCc2c(c3ccccc3c3nc(-c4cccc([N+](=O)[O-])c4)[nH]c23)O1 | > 25 | – | MIC [2]: inactive
